Hits are enriched below; roughly 3.1% of the tested compounds scored in any of these assays.
GPR7 antagonist – antagonists of human GPR7 (neuropeptides B/W receptor 1) | P48145 | GPR7-expressing cells, fluorescence antagonist assay | inhibition, % at 4.4 µM | actives 1.1% (n = 290,000); in the data active means inhibition above about 16%, passing the limit was not always enough;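 further: cells stimulated with the agonist NPW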
Target sequence (P48145 whole entry, looked up): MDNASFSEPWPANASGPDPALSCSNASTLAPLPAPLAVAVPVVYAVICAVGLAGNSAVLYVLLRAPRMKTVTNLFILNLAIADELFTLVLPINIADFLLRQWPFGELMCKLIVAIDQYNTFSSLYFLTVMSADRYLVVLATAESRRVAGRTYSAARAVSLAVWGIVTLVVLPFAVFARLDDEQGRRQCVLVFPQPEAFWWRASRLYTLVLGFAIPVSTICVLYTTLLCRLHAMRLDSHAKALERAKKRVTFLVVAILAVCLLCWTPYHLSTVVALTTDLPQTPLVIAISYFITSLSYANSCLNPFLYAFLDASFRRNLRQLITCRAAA
CHO parental Ca – counter-screen: ATP calcium response change in parental CHO cells. parental CHO-K1, ATP-induced calcium, Fluo-8 fluorescence. inhibition, % at 5.6 µM. actives 0.63% (n = 330,000). AID 463079;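 active means inhibition above that plate's mean sample inhibition plus 3 SD, cut at about 26% in these data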
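Test system: untransfected parental CHO cell line. Compound: one dose, 5.6 µM nominal. Detection: intracellular calcium via Fluo-8 no-wash fluorescent dye. Measure: % inhibition. Benchmarks: ATP-challenged DMSO wells low, unchallenged DMSO wells high.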
OX1R antag-1 – OX1R (human) antagonism; actives 1.8% (n = 330,000); OX1R-expressing cells, FRET antagonist read-out; inhibition, % at 6.6 µM; in the data active means inhibition mostly above about 38%, no sharp cut-off; inactive means mostly below about 40%
OX1R antag-2 – blocks the human orexin 1 receptor | O43613 | CHO/OX1R cells, Fluo-8 calcium fluorescence, orexin A | inhibition, % at 5 µM | actives 0.43% (n = 330,000) | AID 434989;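 active means inhibition above its plate's threshold, mean inhibition of all tested compounds on the plate plus 3 SD, cut at about 37% in these data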
GalR3 antagonist – antagonists of human GalR3; O60755; HEK293 GalR3-CNG cAMP membrane potential fluorescence; galR3 body fused to GalR1 C-terminus; inhibition, % at 3 µM; actives 0.44% (n = 360,000);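 active means inhibition above the screen-wide average plus 3 SD, cut at about 13% in these data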;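 further: forskolin and galanin both at EC90 stimulate the cells; cAMP rise reported by CNG channel membrane potential dye signal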
Target sequence (O60755 1-299 limits assumed): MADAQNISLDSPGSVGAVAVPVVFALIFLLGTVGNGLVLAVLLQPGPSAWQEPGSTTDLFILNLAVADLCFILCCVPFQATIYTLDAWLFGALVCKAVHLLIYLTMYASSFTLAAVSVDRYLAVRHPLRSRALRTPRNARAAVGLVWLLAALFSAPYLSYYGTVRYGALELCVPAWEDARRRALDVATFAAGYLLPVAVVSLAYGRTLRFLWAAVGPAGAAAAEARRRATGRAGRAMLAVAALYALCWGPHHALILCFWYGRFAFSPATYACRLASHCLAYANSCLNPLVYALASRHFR
Large screens that a line does not name were inactive.

Cc1onc(-c2c(Cl)cccc2Cl)c1C(=O)N1CCOCC1	none
CN(C(=O)c1cccc(NC(=O)Cc2cccc(NC(=O)C3CCCN(C(=O)C4CCCC4)C3)c2)c1)C1CC1 (stereo not given)	none (no result: GPR7 antagonist, CHO parental Ca, OX1R antag-1, OX1R antag-2)
Cc1cccc(C)c1NC(=O)c1sccc1SCc1cccc(C(F)(F)F)c1	CHO parental Ca 53, OX1R antag-2 37 (no result: GalR3 antagonist)
O=C(NC1CCCC1)C(NS(=O)(=O)c1cccc2nsnc12)c1ccccc1 (stereo not given)	OX1R antag-1 53
COC(=O)/C=c1/s/c(=C(/C#N)C(=O)N2CCCCC2)n(-c2ccccc2)c1=O	none
CCCCc1c(-c2cccc(Cl)c2)ncn1CCc1ccccc1OC	none (no result: GPR7 antagonist, CHO parental Ca, OX1R antag-1, OX1R antag-2)
CCn1c(SCC(=O)Nc2nc3ccc(C)cc3s2)nc2c(c1=O)SC(C)C2 (stereo not given)	CHO parental Ca 45, OX1R antag-1 81, OX1R antag-2 59 (no result: GalR3 antagonist)
C=CCN1C(=O)c2n[nH]c(C(C)C)c2C1c1ccc(C)cc1 (stereo not given)	none (no result: GPR7 antagonist, CHO parental Ca, OX1R antag-1, OX1R antag-2)
O=C(O)c1cccc(N2C(=O)c3cc([N+](=O)[O-])cc4cc([N+](=O)[O-])cc(c34)C2=O)c1	OX1R antag-1 96
CN(C)c1ccc(-c2nnc(-c3ccccc3F)o2)cc1	OX1R antag-1 51.3
Nc1ccc(S(=O)(=O)NC(Cc2ccccc2)C(=O)O)cc1 (stereo not given)	none
CSCCC(NS(=O)(=O)c1ccc(C)cc1)C(=O)N1CCN(S(=O)(=O)c2ccc(F)cc2)CC1 (stereo not given)	none (no result: GPR7 antagonist)
Cc1ccc(S(=O)(=O)NCC(=O)OCC(=O)Nc2cccc(S(=O)(=O)N3CCOCC3)c2)cc1	none (no result: GPR7 antagonist)
CCCCCCCCCC(=O)NNC(=O)c1c(O)c2ccccc2n(CCC)c1=O	none
COC(=O)N1Cc2ccnnc2CC1c1ccccc1-c1ccccc1 (stereo not given)	none (no result: GPR7 antagonist, CHO parental Ca, OX1R antag-1, OX1R antag-2)
O=c1c2cc([N+](=O)[O-])ccc2nc2n1CCCC2	OX1R antag-1 69
CC(CCc1ccccc1)NC(=O)CCNS(=O)(=O)c1ccccc1C(F)(F)F (stereo not given)	none (no result: GPR7 antagonist)
CC(C)(C)c1ccc(C(=O)OC/C(O)=C(\C#N)c2nc3ccccc3s2)cc1	none
CC1(C)CC(N2CCCC2)=CC(=[N+]2CCCCCC2)C1	GPR7 antagonist 26, GalR3 antagonist 55
CC1Oc2ccccc2C=C1/C=N/NC(=O)c1ccccc1O (stereo not given)	OX1R antag-1 75
N/C(=N\OC(=O)c1cccc(Cn2cc(C(F)(F)F)ccc2=O)c1)c1ccccc1	CHO parental Ca 46.1, OX1R antag-2 48.0
O=C(COC(=O)C1CCN(S(=O)(=O)c2cccc3cccnc23)CC1)c1ccccc1	none
O=C(Cn1ccc2cc(S(=O)(=O)N3CCCC3)ccc21)NCCc1ccccc1	OX1R antag-1 55.5
O=C(O)c1ccc(N/N=C/C=C/c2ccccc2[N+](=O)[O-])cc1	GPR7 antagonist 19.1
CC1(C)CC(=O)C=C(NC2CCCCCC2)C1	GPR7 antagonist 15
O=c1oc2cc(O)ccc2cc1-c1nc2c(s1)CCc1ccccc1-2	CHO parental Ca 50, OX1R antag-2 50
O=C(CSCC(=O)N1CCCc2ccccc21)Nc1nc(-c2ccccc2)cs1	OX1R antag-1 33 (no result: GalR3 antagonist)
CCCOc1ccc(C(=O)NNC(=S)NC(C)=O)cc1	none
Cn1c(SCC(=O)Nc2ccc(Cl)cc2F)nnc1-c1ccco1	none
c1nc2sc3c(c2c2nnnn12)CCCC3	GPR7 antagonist 18
Cc1cc(C)c(S(=O)(=O)c2ccc(C(C)(C)C)cc2)c(Cl)n1	CHO parental Ca 43
c1csc(-c2csc3nc(CN4CCOCC4)nc(NCc4ccc5c(c4)OCO5)c23)c1	GPR7 antagonist 19
O=C(CN(CCc1ccccc1)C(=O)c1csnn1)NCc1ccc(F)cc1	none
Cc1cc(Nc2ccc3c(c2)OCCO3)n2ncnc2n1	GPR7 antagonist 17
O=C(NN1C(=O)NC2(CCCCC2)C1=O)c1ccc(Cl)s1	none (no result: GPR7 antagonist)
O=C(C(=O)N1CCC(CNS(=O)(=O)c2ccc(C(F)(F)F)cc2)CC1)c1cccs1	none (no result: GPR7 antagonist, CHO parental Ca, OX1R antag-1, OX1R antag-2)
N#C/C(=N\Nc1ccc(Cl)cc1)C(=O)c1ccccc1	OX1R antag-1 60
C/C(=N\Nc1ccc([N+](=O)[O-])cc1[N+](=O)[O-])C(C)C(C)C (stereo not given)	none
CS(=O)(=O)c1ccc2nc(NC(=O)Nc3cccc(Cl)c3)sc2c1	CHO parental Ca 33.1, OX1R antag-1 39.0
CSC1=NSC2=NC(=O)/C(=C/c3coc4ccc(O)cc4c3=O)C(=N)N12	CHO parental Ca 37, OX1R antag-2 47
CC(C)(C)c1cc[n+](-c2[nH]c(=O)sc2/C=N/NC(=O)c2ccccc2[O-])cc1	OX1R antag-1 56.5
CN(CCOC(=O)c1ccc2c(c1)OCCO2)C(C)(C)C	none
COc1ccc(-c2nnn3c2C2c4cc(-c5cccc(F)c5)ccc4CCN2C(=O)C3)cc1 (stereo not given)	none (no result: GPR7 antagonist, CHO parental Ca, OX1R antag-1, OX1R antag-2)
O=C1NCCCC1C(=O)N/N=C/c1cccc([N+](=O)[O-])c1 (stereo not given)	none
O=S(=O)(NCc1ccc2c(c1)OCO2)c1ccc2c(c1)oc1ccccc12	OX1R antag-1 44
Nc1ccccc1Nc1ccncc1[N+](=O)[O-]	none
Nc1ccc(Nc2ccncc2[N+](=O)[O-])cc1	OX1R antag-1 63.9
COC(=O)c1ccc(/C=C(\C#N)c2nc3ccccc3s2)cc1	CHO parental Ca 49, OX1R antag-2 56
CCc1ccc(-c2cnc3nc[nH]c(=O)c3n2)cc1	OX1R antag-1 43 (no result: GPR7 antagonist)
Cn1c(C(=O)Nc2ccc(Cl)cc2)cc2cc(Cl)ccc21	none
CC(=NNc1ccc2ccccc2n1)c1ccccc1O	none (no result: GPR7 antagonist, CHO parental Ca, OX1R antag-1, OX1R antag-2)
CCN(CC)C(=O)Cn1c(=O)n(C)c2ccccc21	none
CCN(CC)c1ccc(-n2cc3c(=O)n(C)c(=O)n(C)c3c2)cc1	OX1R antag-1 74
Cn1cnnc1Sc1ccc(C(=O)OCC(=O)NC2CC2)cc1[N+](=O)[O-]	none (no result: CHO parental Ca, OX1R antag-1, OX1R antag-2)
CC(C)c1[nH]nc2c1C(c1ccccc1)N(c1ccccc1)C2=O (stereo not given)	none (no result: GPR7 antagonist, CHO parental Ca, OX1R antag-1, OX1R antag-2)
COc1cc([N+](=O)[O-])c2ncsc2c1	OX1R antag-1 69
C[n+]1cn(CC(O)COCc2ccccc2)c2ccccc21 (stereo not given)	none
CCn1c(Cc2cccc3ccccc23)nnc1SCC(=O)Nc1nccs1	OX1R antag-1 71
Cc1ccc2nc3n(c(=O)c2c1)CCCCC3	none
CN(C)S(=O)(=O)c1cccc(NC(=O)c2ccc(COc3ccccc3)cc2)c1	CHO parental Ca 56
COc1cccc(NC(=O)C(=O)NCCCN2CCCC2=O)c1	none (no result: GPR7 antagonist)
CC1CCN(C(c2ccc(N(C)C)cc2)c2nnnn2Cc2ccc(F)cc2)CC1 (stereo not given)	none
CC1CC2(C)Oc3ccccc3CC2C(C)C1CNCCCN(C)C (stereo not given)	GPR7 antagonist 43.8
Cc1cc2c(cc1S(=O)(=O)N1CCN(c3ccccc3)CC1)OCCN2C	CHO parental Ca 34 (no result: GalR3 antagonist)

From PubChem BioAssay
